Values after ≈ are worked out from the molar mass of the structure shown.
Columns and labels:
[1] = In vitro growth inhibitory activity for effect on melting temperature of DNA was determined
Procedure, shortened: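 DNA thermal denaturation; ΔTm = Tm of DNA-drug complex minus Tm of DNA. Drug 1.4×10⁻⁴ M, DNA (P) 1.4×10⁻³ M in 0.01 M phosphate buffer pH 7.0 with 5×10⁻³ M EDTA and 5% dimethyl sulfoxide.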

Homo sapiens = species: Homo sapiens; assay: In vitro growth inhibitory activity against human lymphoblastic leukemia cells; format: functional; settings: read-out: ID50 (the source's name)
Procedure, shortened: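 CCRF-CEM human lymphoblastic leukemia cells in log-phase growth; compounds dissolved in Me₂SO, final growth medium 1% Me₂SO.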

P388 [2] = assay: Antitumor activity against P-388 lymphocytic leukemia in CDF1 hybrid male mice measured as percent increase in lifespan( 0.3 mg/kg),ip; format: functional; settings: Mus musculus
Procedure, shortened: (§1)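 Male CDF1 mice (18-23 g) were inoculated ip with 10⁶ P-388 cells on day 0. Drug was given ip in 10% dimethyl sulfoxide-saline on days 1, 5 and 9. Test solutions were kept at 0-4 °C, protected from light, and checked periodically for stability and homogeneity by TLC and HPLC. Read-out was survival, median survival time, increase in life span and tumor-free cures per 7 animals.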

P388 [3] = assay: Antitumor activity against P-388 lymphocytic leukemia in CDF1 hybrid male mice measured as percent increase in lifespan(1.8 mg/kg),ip; format: functional, Mus musculus; procedure, shortened: as §1
P388 [4] = assay: Maximum tolerated dose was compared to 7-(2,3-Epoxypropoxy)-actinomycin D against P-388 leukemia in mice(4 days); format: functional, Mus musculus
Procedure, shortened: (§2)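 Tumor-free male CDF1 mice (18-23 g) received a broad dose range ip in 10% dimethyl sulfoxide-saline, either on days 1, 5, 9 (three injections) or on 4 successive days (qd 1-4). Deaths were recorded over 21 days. MTD was the dose lethal to 10% (LD10), taken from a plot of log dose vs percent mortality. Average of two experiments.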

P388 [5] = assay: Number of mice with P-388 lymphocytic leukemia cured.( 1.8 mg/kg),ip; 3/7; format: functional, Mus musculus
P388 [6] = assay: Antitumor activity against P-388 lymphocytic leukemia in CDF1 hybrid male mice measured as median survival time ( 0.15 mg/kg),ip; format: functional, Mus musculus; procedure, shortened: as §1
P388 [7] = assay: Number of mice with P-388 lymphocytic leukemia cured( 0.6 mg/kg),ip; 1/7; format: functional, Mus musculus; procedure, shortened: as §1
P388 [8] = assay: Antitumor activity against P-388 lymphocytic leukemia in CDF1 hybrid male mice measured as median survival time ( 1.2 mg/kg),ip; format: functional, Mus musculus; procedure, shortened: as §1
P388 [9] = assay: Antitumor activity against P-388 lymphocytic leukemia in CDF1 hybrid male mice measured as percent increase in lifespan( 0.6 mg/kg),ip; format: functional; settings: Mus musculus; procedure, shortened: as §1
P388 [10] = assay: Maximum tolerated dose was compared to 7-(2,3-Epoxypropoxy)-actinomycin D against P-388 leukemia in mice(3 days); format: functional, Mus musculus; procedure, shortened: as §2
P388 [11] = assay: Number of mice with P-388 lymphocytic leukemia cured.( 0.15 mg/kg),ip; 0/7; format: functional, Mus musculus; procedure, shortened: as §1
P388 [12] = assay: Antitumor activity against P-388 lymphocytic leukemia in CDF1 hybrid male mice measured as median survival time (1.8 mg/kg),ip; format: functional, Mus musculus; procedure, shortened: as §1
P388 [13] = assay: Number of mice with P-388 lymphocytic leukemia cured( 0.3 mg/kg),ip; 1/7; format: functional, Mus musculus; procedure, shortened: as §1
P388 [14] = assay: Number of mice with P-388 lymphocytic leukemia cured( 2.4 mg/kg),ip; 2/7; format: functional, Mus musculus; procedure, shortened: as §1
P388 [15] = assay: Antitumor activity against P-388 lymphocytic leukemia in CDF1 hybrid male mice measured as percent increase in (1.2 mg/kg),ip; format: functional, Mus musculus; procedure, shortened: as §1
P388 [16] = assay: Antitumor activity against P-388 lymphocytic leukemia in CDF1 hybrid male mice measured as median survival time ( 2.4 mg/kg),ip; format: functional, Mus musculus; procedure, shortened: as §1
P388 [17] = assay: Antitumor activity against P-388 lymphocytic leukemia in CDF1 hybrid male mice measured as percent increase in lifespan( 0.15 mg/kg),ip; format: functional; settings: Mus musculus; procedure, shortened: as §1
P388 [18] = assay: Minimum effective dose was determined compared to 7-(2,3-Epoxypropoxy)-actinomycin D against P-388 leukemia in mice(3 days); format: functional, Mus musculus; design: unit: mg/kg
Procedure, shortened: (§3)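 MED was the dose (mg/kg) giving a 40% increase in life span over control in mice bearing ip P-388 leukemia. Drug was given ip in 10% dimethyl sulfoxide-saline on a q4d 1, 5, 9 (three injections) or qd 1-4 (four injections) schedule.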

P388 [19] = assay: Antitumor activity against P-388 lymphocytic leukemia in CDF1 hybrid male mice measured as median survival time ( 0.6 mg/kg),ip; format: functional, Mus musculus; procedure, shortened: as §1
P388 [20] = assay: Minimum effective dose was compared to 7-(2,3-Epoxypropoxy)-actinomycin D against P-388 leukemia in mice(4 days); format: functional, Mus musculus; procedure, shortened: as §3
P388 [21] = assay: Antitumor activity against P-388 lymphocytic leukemia in CDF1 hybrid male mice measured as percent increase in lifespan( 2.4 mg/kg),ip; format: functional; settings: Mus musculus; procedure, shortened: as §1
P388 [22] = assay: Number of mice with P-388 lymphocytic leukemia cured( 1.2 mg/kg),ip; 3/7; format: functional, Mus musculus; procedure, shortened: as §1
P388 [23] = assay: Antitumor activity against P-388 lymphocytic leukemia in CDF1 hybrid male mice measured as median survival time ( 0.3 mg/kg),ip; format: functional, Mus musculus; procedure, shortened: as §1
[24] = Therapeutic Index measured as the MTD/MED ratio compared to that of compound 4; settings: read-out: Therapeutic index
Procedure, shortened: (§4)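 Therapeutic index is MTD/MED, with ip dosing in 10% dimethyl sulfoxide-saline on a qd 1-4 or q4d 1, 5, 9 schedule. MED is the dose giving a 40% increase in life span over control in P-388-bearing mice. MTD is the LD10 in tumor-free male CDF1 mice (18-23 g) over 21 days, read from a log dose vs. percent mortality plot and averaged over 2-3 experiments.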

[25] = Therapeutic Index measured as the MTD/MED ratio compared to that of compound 3; settings: read-out: Therapeutic index; procedure, shortened: as §4

Cc1c2oc3c(C)c(O)c(N)c(C(=O)N[C@H]4C(=O)N[C@@H](C(C)C)C(=O)N5CCC[C@H]5C(=O)N(C)CC(=O)N(C)[C@H](C(C)C)C(=O)O[C@H]4C)c3nc-2c(C(=O)N[C@@H]2C(=O)N[C@H](C(C)C)C(=O)N3CCC[C@@H]3C(=O)N(C)CC(=O)N(C)[C@@H](C(C)C)C(=O)O[C@@H]2C)cc1=O
DNA melting temperature shift (ΔTm) [1]: 6.7 °C

CCN(CC)C(=O)c1c2nc3c(C(=O)N(CC)CC)ccc(C)c3oc-2c(C)c(=O)c1N
IC50 (Homo sapiens): ~10 µg/mL (≈ 22.8 µM) | DNA melting temperature shift (ΔTm) [1]: 0 °C

Cc1c2oc3c(C)c(OCC4CO4)cc(C(=O)N[C@@H]4C(=O)N[C@H](C(C)C)C(=O)N5CCC[C@H]5C(=O)N(C)CC(=O)N(C)[C@@H](C(C)C)C(=O)O[C@@H]4C)c3nc-2c(C(=O)N[C@@H]2C(=O)N[C@H](C(C)C)C(=O)N3CCC[C@H]3C(=O)N(C)CC(=O)N(C)[C@@H](C(C)C)C(=O)O[C@@H]2C)c(N)c1=O (stereo partly specified) [listing 1 of 2 here]
ILS at 0.3 mg/kg (P388 [2]): 263% | IC50 (Homo sapiens): 0.009 µg/mL (≈ 0.00678 µM) | ILS (P388 [3]): 300% | MTD (P388 [4]): 1.6 | Cure (P388 [5]): 3 | MST (P388 [6]): 29 days | Cure (P388 [7]): 1 | MST (P388 [8]): 43 days | ILS at 0.6 mg/kg (P388 [9]): 255% | MTD (P388 [10]): 3.6 | Cure (P388 [11]): 0 | MST (P388 [12]): 44 days | Cure (P388 [13]): 1 | Cure (P388 [14]): 2 | ILS (P388 [15]): 291% | MST (P388 [16]): 26 days | ILS at 0.15 mg/kg (P388 [17]): 164% | MED (P388 [18]): 0.05 | MST (P388 [19]): 41 days | MED (P388 [20]): 0.0375 | ILS at 2.4 mg/kg (P388 [21]): 136% | Cure (P388 [22]): 3 | MST (P388 [23]): 40 days

Cc1c2oc3c(C)c(O)c(N)c(C(=O)N[C@@H]4C(=O)N[C@H](C(C)C)C(=O)N5CCC[C@H]5C(=O)N(C)CC(=O)N(C)[C@@H](C(C)C)C(=O)O[C@@H]4C)c3nc-2c(C(=O)N[C@@H]2C(=O)N[C@H](C(C)C)C(=O)N3CCC[C@H]3C(=O)N(C)CC(=O)N(C)[C@@H](C(C)C)C(=O)O[C@@H]2C)cc1=O
selectivity ratio [24]: 10 | selectivity ratio [25]: 15

Cc1c2oc3c(C)c(OCC(O)CO)cc(C(=O)N[C@H]4C(=O)N[C@@H](C(C)C)C(=O)N5CCC[C@H]5C(=O)N(C)CC(=O)N(C)[C@@H](C(C)C)C(=O)O[C@H]4C)c3nc-2c(C(=O)N[C@H]2C(=O)N[C@@H](C(C)C)C(=O)N3CCC[C@H]3C(=O)N(C)CC(=O)N(C)[C@@H](C(C)C)C(=O)O[C@H]2C)c(N)c1=O (stereo partly specified)
DNA melting temperature shift (ΔTm) [1]: 5.1 °C

Cc1c2oc3c(C)c(OCC4CO4)cc(C(=O)N[C@@H]4C(=O)N[C@H](C(C)C)C(=O)N5CCC[C@H]5C(=O)N(C)CC(=O)N(C)[C@@H](C(C)C)C(=O)O[C@@H]4C)c3nc-2c(C(=O)N[C@@H]2C(=O)N[C@H](C(C)C)C(=O)N3CCC[C@H]3C(=O)N(C)CC(=O)N(C)[C@@H](C(C)C)C(=O)O[C@@H]2C)c(N)c1=O (stereo partly specified) [listing 2 of 2 here]
selectivity ratio [24]: 43 | selectivity ratio [25]: 72

From ChEMBL document CHEMBL1121953, “Carbon-7 substituted actinomycin D analogues as improved antitumor agents: synthesis and DNA-binding and biological properties” (J Med Chem, 1982)
